Laboratory results taken from ChEMBL document CHEMBL5096220, “Selective Inhibition of the Periodontal Pathogen Porphyromonas gingivalis by Third-Generation Zafirlukast Derivatives” (J Med Chem, 2022).
The source made the active and inactive calls. The rule behind the calls is not given here.

Assays:
Porphyromonas gingivalis [1] = test: Bactericidal activity against Porphyromonas gingivalis ATCC 33277 assessed as reduction in colony formation at 100 uM measured 24 hrs […] relative to control; format: functional; set-up: scale not given: the % may be the effect or the level left; settings: in the assay text read “CFU assay” for “safranin staining”
Method in brief: (§1)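 P. gingivalis ATCC 33277 (10^8/well) was grown anaerobically in supplemented BHI and treated 24 h at 1, 10 or 100 μM in DMSO. Cultures were diluted 1:400 and plated on blood agar; colonies were counted after 5 days anaerobic incubation. % inhibition was based on CFUs/mL vs medium-only cultures, three independent replicates. Controls: tetracycline 2.81 μM, DMSO.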

Porphyromonas gingivalis [2] = test: Antibacterial activity against Porphyromonas gingivalis ATCC 33277 assessed as growth inhibition at 100 uM measured after 30 mins by WST-1 assay relative to control; format: functional; set-up: scale not given: the % may be the effect or the level left
Method in brief: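 P. gingivalis ATCC 33277 (10^8 cells/well) was grown to log phase in supplemented BHI under anaerobic conditions and incubated 24 h with treatments. WST-1 A405 was read 30 min after reagent addition. Growth inhibition was calculated relative to medium-only cultures, six independent replicates per condition.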

Porphyromonas gingivalis [3] = test: Antibacterial activity against Porphyromonas gingivalis ATCC 33277 assessed as growth inhibition at 1 to 100 uM measured after 24 hrs by WST-1 assay relative to control; format: functional; set-up: scale not given: the % may be the effect or the level left; settings: dose 1-100 µM
Method in brief: (§2)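 Log-phase P. gingivalis ATCC 33277 was grown anaerobically in hemin/menadione-supplemented BHI, 10^8 cells/well, and treated for 24 h (DMSO vehicle). […] Derivatives: six independent replicates; controls: 42 replicates.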

Porphyromonas gingivalis [4] = test: Antibacterial activity against Porphyromonas gingivalis at 100 uM incubated for 5 days measured by […] relative to control; format: functional; settings: dose 10 µM; time 5 day; in the assay text read “10 uM” for “100 uM”; method in brief: as §1
Erythrocyte = test: Hemolytic activity in mouse RBC upto 100 uM incubated for 1 hr; format: toxicity, cell-based
Method in brief: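 Murine red blood cells incubated with compound at 3.13 to 100 μM for 1 h at 37 °C. PBS only was the negative control; Triton X-100 (1% v/v) set 100% hemolysis.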

Porphyromonas gingivalis [5] = test: Antibiofilm activity against Porphyromonas gingivalis ATCC 33277 assessed as inhibition of biofilm at 50 uM measured after 48 hrs by safranin staining relative to control; format: functional; set-up: scale not given: the % may be the effect or the level left
Method in brief: (§3)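 Biofilm formation: P. gingivalis ATCC 33277 (10^8 cells/well) was grown in supplemented BHI under anaerobic conditions with gentle shaking, exposed to 10, 25, 50 or 100 μM for 48 h. Biomass was stained with 0.1% safranin and A492 measured. Biofilm growth % = 100×OD treated/OD DMSO control. Positive controls: tetracycline 2.81 μM.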

Porphyromonas gingivalis [6] = test: Antibacterial activity against Porphyromonas gingivalis ATCC 33277 assessed as growth inhibition at 10 uM measured after 24 hrs by WST-1 assay relative to control; format: functional; set-up: scale not given: the % may be the effect or the level left; method in brief: as §2
Porphyromonas gingivalis [7] = test: Antibiofilm activity against Porphyromonas gingivalis ATCC 33277 assessed as inhibition of biofilm at 100 uM measured after 48 hrs by safranin staining relative to control; format: functional; set-up: scale not given: the % may be the effect or the level left; method in brief: as §3
[8] = Cytotoxicity against human OKF6 cells assessed as reduction in cell viability at 100 uM by Annexin V-FITC/PI staining based flow cytometric analysis relative to control; format: toxicity; settings: okf6, 100 µM
Method in brief: (§4)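 OKF6 keratinocytes were exposed 24 h to 10 or 100 μM. Apoptosis/necrosis was assessed by FITC-Annexin V staining and flow cytometry, ≥10,000 events per condition, in duplicate across two independent experiments. Controls: medium, 1% DMSO, staurosporine 8 μM.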

[9] = Cytotoxicity against human OKF6 cells assessed as reduction in cell viability at 10 uM by Annexin V-FITC/PI staining based flow cytometric analysis relative to control; format: toxicity; settings: okf6, 10 µM; method in brief: as §4
[10] = Hemolytic activity in mouse RBC at 27 microg/ml incubated for 1 hr; format: toxicity, cell-based, Erythrocyte; settings: mouse red blood cells (erythrocytes), at 27 µg/mL, read-out: Activity
Porphyromonas gingivalis [11] = test: Antibacterial activity against Porphyromonas gingivalis ATCC 33277 assessed as growth inhibition at 25 uM measured after 24 hrs by WST-1 assay relative to control; format: functional; set-up: scale not given: the % may be the effect or the level left; method in brief: as §2
[12] = Hemolytic activity in mouse RBC at 100 uM incubated for 1 hr; format: toxicity, cell-based, Erythrocyte; settings: mouse red blood cells (erythrocytes), read-out: Activity
Method in brief: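 Murine red blood cells were incubated 1 h at 37 °C with compounds at 3.13–100 μM. PBS served as the negative control and Triton X-100 (1% v/v) as the 100% hemolysis reference.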

Porphyromonas gingivalis [13] = test: Antibacterial activity against Porphyromonas gingivalis ATCC 33277 assessed as growth inhibition at 50 uM measured after 24 hrs by WST-1 assay relative to control; format: functional; set-up: scale not given: the % may be the effect or the level left; method in brief: as §2
HEK293 = test: Cytotoxicity against HEK293 cells assessed as cell survival rate upto 31.3 microg/ml measured after 24 hrs by resazurin dye based analysis; format: functional; settings: Homo sapiens, dose <= 31.3 µg/ml
Method in brief: (§5)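 HEK-293 and HepG2 cells were maintained in DMEM with 10% FBS and 1% Pen/Strep at 37 °C, 5% CO2. Compounds were tested over 0–62.6 μg/mL. Survival values above 100% were normalized to 100%.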

Streptococcus sanguinis = test: Antibacterial activity against Streptococcus sanguinis ATCC 10556 assessed as growth inhibition at 100 uM measured after 24 hrs by WST-1 assay relative to control; format: functional; set-up: scale not given: the % may be the effect or the level left
Method in brief: (§6)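 A. naeslundii ATCC 49340 (anaerobic) and S. sanguinis ATCC 10556 (aerobic) were grown in BHI with 5 μg/mL hemin and 1 μg/mL menadione to log phase, 10^8 cells/well. They were exposed to 1, 10 or 100 μM for 24 h, then WST-1 was added. […] Controls: DMSO, penicillin/streptomycin 1X.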

Fusobacterium nucleatum = test: Antibacterial activity against Fusobacterium nucleatum ATCC 25586 assessed as growth inhibition at 100 uM measured after 24 hrs by WST-1 assay relative to control; format: functional; set-up: scale not given: the % may be the effect or the level left
Method in brief: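 F. nucleatum ATCC 25586 was grown anaerobically in hemin/menadione-supplemented BHI to log phase, 10^8 cells/well. Treatment was 1, 10 or 100 μM for 24 h. WST-1 absorbance at 405 nm was read 30 min after reagent addition. % inhibition was calculated vs medium-only cultures, six independent replicates. Controls: DMSO, tetracycline 2.81 μM.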

Actinomyces naeslundii = test: Antibacterial activity against Actinomyces naeslundii ATCC 49340 assessed as growth inhibition at 100 uM measured after 24 hrs by WST-1 assay relative to control; format: functional; set-up: scale not given: the % may be the effect or the level left; method in brief: as §6
[14] = Cytotoxicity against human OKF6 cells assessed as morphological change at 100 uM […]; format: toxicity, cell-based; settings: okf6, 100 µM
Method in brief: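 OKF6 oral keratinocytes were treated 24 h at 10 or 100 μM. Cell morphology and density were examined by microscopy across the entire well. Controls: medium, 1% DMSO, staurosporine 8 μM.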

Porphyromonas gingivalis [15] = test: Antibiofilm activity against Porphyromonas gingivalis ATCC 33277 assessed as inhibition of biofilm at 25 uM measured after 48 hrs by safranin staining relative to control; format: functional; set-up: scale not given: the % may be the effect or the level left; method in brief: as §3
Porphyromonas gingivalis [16] = test: Bactericidal activity against Porphyromonas gingivalis ATCC 33277 assessed as reduction in colony formation at 10 uM measured 24 hrs by safranin staining relative to control; format: functional; settings: in the assay text read “CFU assay” for “safranin staining”; method in brief: as §1
Porphyromonas gingivalis [17] = test: Antibacterial activity against Porphyromonas gingivalis assessed as reduction of CFU at 10 uM incubated for 5 days measured by […]; format: functional, organism-based; settings: time 5.0 day; method in brief: as §1
HepG2 = test: Cytotoxicity against human HepG2 cells assessed as cell survival rate at upto 31.3 to 62.6 microg/ml measured after 24 hrs by resazurin dye based analysis relative to control; format: functional; settings: dose 31.3-62.6 µg/ml, at 31.3 to 62.6 µg/mL; method in brief: as §5
Porphyromonas gingivalis [18] = test: Antibiofilm activity against Porphyromonas gingivalis ATCC 33277 assessed as inhibition of biofilm at 10 uM measured after 48 hrs by safranin staining relative to control; format: functional; set-up: scale not given: the % may be the effect or the level left; method in brief: as §3
Porphyromonas gingivalis [19] = test: Antibacterial activity against Porphyromonas gingivalis ATCC 33277 assessed as growth inhibition at 1 uM measured after 24 hrs by WST-1 assay relative to control; format: functional; set-up: scale not given: the % may be the effect or the level left; method in brief: as §2
Porphyromonas gingivalis [20] = test: Antibiofilm activity against Porphyromonas gingivalis ATCC 33277 assessed as inhibition of biofilm at 10 to 100 uM measured after 48 hrs by safranin staining relative to control; format: functional; set-up: scale not given: the % may be the effect or the level left; settings: dose 10-100 µM; method in brief: as §3

COc1ccc(Cc2cn(CC(C)C)c3ccc([N+](=O)[O-])cc23)cc1C(=O)NS(=O)(=O)c1ccc([N+](=O)[O-])cc1
Activity (Porphyromonas gingivalis [1]): 100%
Activity (Porphyromonas gingivalis [2]): 73%

CCCCn1cc(Cc2ccc(OC)c(C(=O)NS(=O)(=O)c3ccc([N+](=O)[O-])cc3)c2)c2cc([N+](=O)[O-])ccc21
Activity (Porphyromonas gingivalis [3]): 69%
Activity (Porphyromonas gingivalis [4]): 71%
Activity (Erythrocyte): <= 15%
Activity (Porphyromonas gingivalis [5]): 63%
Activity (Porphyromonas gingivalis [1]): 100%
Activity (Porphyromonas gingivalis [6]): 77%
Activity (Porphyromonas gingivalis [7]): 57%
Activity [8]: 23%
Activity [9]: 63%

C[C@@H]1[C@H](O)[C@@H](C)/C=C/C=C/C=C/C=C/C=C/C=C/C=C/[C@H](O[C@@H]2O[C@H](C)[C@@H](O)[C@H](N)[C@@H]2O)C[C@@H]2O[C@](O)(C[C@@H](O)C[C@@H](O)[C@H](O)CC[C@@H](O)C[C@@H](O)CC(=O)O[C@H]1C)C[C@H](O)[C@H]2C(=O)O [AMPHOTERICIN B]
hemolysis at 1 h, 27 microg/ml [10]: 0%

COc1cc(C(=O)NS(=O)(=O)c2ccccc2C)ccc1Cc1cn(C)c2ccc(NC(=O)OC3CCCC3)cc12 [ZAFIRLUKAST]
Activity (Porphyromonas gingivalis [11]): 74%
hemolysis at 1 h, 100 µM [12]: 72%
Activity (Porphyromonas gingivalis [13]): 88%
Activity (HEK293): Not toxic
Activity (Porphyromonas gingivalis [7]): 58%

CCCn1cc(Cc2ccc(OC)c(C(=O)NS(=O)(=O)c3ccccc3F)c2)c2cc([N+](=O)[O-])ccc21
Activity (Erythrocyte): <= 25%

COc1ccc(Cc2cn(C)c3ccc([N+](=O)[O-])cc23)cc1C(=O)NS(=O)(=O)c1c(F)cccc1F
Activity (Streptococcus sanguinis): 40%
Activity (Fusobacterium nucleatum): 76%
Activity (Porphyromonas gingivalis [1]): 100%
Activity (Porphyromonas gingivalis [2]): 61%
Activity (Actinomyces naeslundii): 40%

CCCCn1cc(Cc2ccc(OC)c(C(=O)NS(=O)(=O)c3ccccc3F)c2)c2cc([N+](=O)[O-])ccc21
Activity (Erythrocyte): <= 25%

COc1ccc(Cc2cn(C)c3ccc([N+](=O)[O-])cc23)cc1C(=O)NS(=O)(=O)c1ccccc1Cl
Activity (Porphyromonas gingivalis [5]): 58%
Activity [14]: Toxic
Activity (Porphyromonas gingivalis [1]): 100%
Activity (Porphyromonas gingivalis [15]): 55%
Activity (Porphyromonas gingivalis [2]): 61%
Activity (Porphyromonas gingivalis [16]): Active
Activity (Porphyromonas gingivalis [17]): Active
Activity [8]: 5%
Activity [9]: 9%
Activity (HepG2): >76%
Activity (Porphyromonas gingivalis [18]): 53%

COc1ccc(Cc2cn(C)c3ccc([N+](=O)[O-])cc23)cc1C(=O)NS(=O)(=O)c1ccccc1Br
Activity [14]: Toxic
Activity (Porphyromonas gingivalis [1]): 100%
Activity (Porphyromonas gingivalis [2]): 61%
Activity (Porphyromonas gingivalis [16]): Active
Activity (Porphyromonas gingivalis [17]): Active
Activity (HepG2): >76%

COc1ccc(Cc2cn(C)c3ccc([N+](=O)[O-])cc23)cc1C(=O)NS(=O)(=O)c1ccccc1F
Activity (Porphyromonas gingivalis [1]): 100%
Activity (Porphyromonas gingivalis [15]): 52%
Activity (Porphyromonas gingivalis [2]): 61%
Activity (Porphyromonas gingivalis [16]): 96%
Activity (HepG2): >76%

COc1ccc(Cc2cn(C)c3ccc([N+](=O)[O-])cc23)cc1C(=O)NS(=O)(=O)c1ccc([N+](=O)[O-])cc1
Activity (Porphyromonas gingivalis [19]): 0%
Activity (Porphyromonas gingivalis [20]): 86%
Activity (Porphyromonas gingivalis [1]): 100%
Activity (Porphyromonas gingivalis [6]): 63%
Activity (Porphyromonas gingivalis [16]): Active

CCCn1cc(Cc2ccc(OC)c(C(=O)NS(=O)(=O)c3ccc([N+](=O)[O-])cc3)c2)c2cc([N+](=O)[O-])ccc21
Activity (Porphyromonas gingivalis [3]): 60%
Activity (Erythrocyte): <= 15%
Activity (Porphyromonas gingivalis [1]): 100%
Activity (Porphyromonas gingivalis [6]): 77%

CCn1cc(Cc2ccc(OC)c(C(=O)NS(=O)(=O)c3ccc([N+](=O)[O-])cc3)c2)c2cc([N+](=O)[O-])ccc21
Activity (Porphyromonas gingivalis [19]): 6%
Activity (Porphyromonas gingivalis [1]): 100%
Activity (Porphyromonas gingivalis [6]): 77%
Activity (Porphyromonas gingivalis [16]): 19%

CN(C)[C@@H]1C(O)=C(C(N)=O)C(=O)[C@@]2(O)C(O)=C3C(=O)c4c(O)cccc4[C@@](C)(O)[C@H]3C[C@@H]12 [TETRACYCLINE]
Activity (Porphyromonas gingivalis [7]): 57%
